Measured values published in ChEMBL document CHEMBL1140715, “Structure-activity relationships of novel iron chelators for the treatment of iron overload disease: the methyl pyrazinylketone isonicotinoyl hydrazone series” (J Med Chem, 2008).

Key:
[1] = Induction of intracellular iron mobilization in human […] cells relative to control; format: functional; design: concentration or dose not given beside the values
Summary of the method: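 SK-N-MC cells prelabeled with 59Fe-Tf (0.75 µM) for 3 h at 37 °C, washed four times with ice-cold PBS, then incubated with chelator (50 µM) for 3 h at 37 °C. Released 59Fe in medium and cell pellet counted by γ-scintillation. Mean ± SD, three experiments, triplicate determinations.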

[2] = Antiproliferative activity against human […] cells by MTT assay; format: cell-based
Summary of the method: (§1)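 MTT assay of cell proliferation; MTT colour formation directly proportional to viable cell number counted by Trypan blue staining. IC50 reported as mean ± SD of three experiments.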

MRC5 = test: Antiproliferative activity against human MRC5 cells by MTT assay; format: cell-based; summary of the method: as §1
[3] = Partition coefficient, log P of the compound; format: physicochemical; conditions: octanol/water
Summary of the method: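 Octanol–water partition coefficient measured spectrophotometrically.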

| Structure (SMILES) | Activity [1] [%] | IC50 [2] [µM] | IC50 (MRC5) [µM] | logP [3] |
| --- | --- | --- | --- | --- |
| O=C(N/N=C/c1c(O)ccc2ccccc12)c1ccncc1 | 44 | 0.83 |  |  |
| O=C(N/N=C/c1ccccn1)c1ccncc1 |  | > 80 |  |  |
| O=C(N/N=C/c1ccccn1)c1ccc(C(F)(F)F)cc1 |  | 22.4 |  |  |
| NC(=S)N/N=C/c1ncccc1N [TRIAPINE] |  | 0.66 |  |  |
| Nc1ccc(C(=O)N/N=C/c2ccccn2)cc1 |  | > 80 |  |  |
| O=C(NN=C(c1ccccn1)c1ccccn1)c1ccc(Br)cc1 |  | 0.3 |  |  |
| CN(C)C(=S)NN=C(c1ccccn1)c1ccccn1 |  | 0.001 |  |  |
| O=C(NN=C(c1ccccn1)c1ccccn1)c1ccccc1 |  | 3.04 |  |  |
| C/C(=N\NC(=O)c1ccccc1)c1cnccn1 [METHYL PYRAZINYLKETONE BENZOYL HYDRAZONE] | 31 | 3.62 | 7.04 | 1.9 |
| O=C(NN=C(c1ccccn1)c1ccccn1)c1ccc(C(F)(F)F)cc1 |  | 0.24 |  |  |
| O=C(N/N=C/c1ccccn1)c1ccccc1 |  | 19.2 |  |  |
| C/C(=N\NC(=O)c1cccs1)c1cnccn1 [METHYL PYRAZINYLKETONE THIOPHENECARBOXYL HYDRAZONE] | 31 | 2.13 | 5.54 | 2.6 |
| CC(=O)N(O)CCCCCNC(=O)CCC(=O)N(O)CCCCCNC(=O)CCC(=O)N(O)CCCCCN [DEFEROXAMINE] | 16 | 12.1 |  |  |
| O=C(N/N=C/c1ccccn1)c1ccc(O)cc1 |  | > 80 |  |  |
| Cc1ncc(CO)c(/C=N/NC(=O)c2ccncc2)c1O [PYRIDOXAL ISONICOTINOYL HYDRAZONE] | 40 |  |  |  |
| C/C(=N\NC(=O)c1cccc(Br)c1)c1cnccn1 | 31 | 1.15 | 3.12 | 2.9 |
| O=C(NN=C(c1ccccn1)c1ccccn1)c1ccc([N+](=O)[O-])cc1 |  | 0.26 |  |  |
| C/C(=N\NC(=O)c1ccc(N)cc1)c1cnccn1 | 34 | 58.8 | > 80 | 1.3 |
| C/C(=N\NC(=O)c1ccc(C(F)(F)F)cc1)c1cnccn1 | 31 | 1.16 | 2.09 | 2 |
| O=C(N/N=C/c1ccccn1)c1cccs1 |  | 22.7 |  |  |
| C/C(=N\NC(=O)c1ccc(Br)cc1)c1cnccn1 | 31 | 1.22 | 2.94 | 2.9 |
| O=C(NN=C(c1ccccn1)c1ccccn1)c1cccc(Br)c1 |  | 0.24 |  |  |
| O=C(N/N=C/c1ccccn1)c1ccc(Br)cc1 |  | 17.7 |  |  |
| C/C(=N\NC(=O)c1ccc(O)cc1)c1cnccn1 | 39 | 16.8 | > 80 | 1.9 |
| C/C(=N\NC(=O)c1ccc([N+](=O)[O-])cc1)c1cnccn1 | 31 | 1.39 | 2.87 | 2.1 |
| O=C(N/N=C/c1ccccn1)c1ccc([N+](=O)[O-])cc1 |  | 35.5 |  |  |
| C/C(=N\NC(=O)c1ccncc1)c1cnccn1 [METHYL PYRAZINYLKETONE ISONICOTINOYL HYDRAZONE] | 31 | 5.79 | 25.2 | 1.2 |
